# T cruzi inh = inhibitors of intracellular T. cruzi growth, primary screen, luminescence, NIH3T3 host cells; T. cruzi beta-gal in NIH3T3, 90 h; inhibition, % (test concentration not listed); 1.4% of 300,000 active;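 active = mean inhibition across valid replicates above about 55%, limit read from the data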;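 note: signal also drops with host cell toxicity which is not excluded here; 0% = plate median of DMSO wells and 100% = zero luminescence signal; higher percent means less beta-gal luminescence so fewer parasites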
#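 Assay system: NIH/3T3 host cells with β-galactosidase reporter T. cruzi; input: 5,000 host fibroblasts per well; compound: single 50 nL compound addition per well in DMSO; timing: ≥90 h infection period, 3 h prior cell attachment; measured by: GalScreen β-gal luminescence, detergent lysis, 60 min; evaluation: percent inhibition of parasite-derived β-gal signal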
# Hsp70 act = Hsp70 transcriptional activators, primary screen, cell-based, HeLa, Hsp70 promoter luciferase, luminescence, 10 µM. HeLa Hsp70 promoter luciferase reporter; scaled: vehicle 0, proteasome-inhibitor control 100%. activation, % at 10 µM. 0.04% of 200,000 active;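 active = activation above the mean across all tested compounds plus 3 SD, cutoff set per campaign, cut at about 5.5% in these data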;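 note: 100% = MG132 at 30 µM as the positive control and 0% = DMSO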
# HSF1 inh = HSF1 inhibitors in luciferase reporter cells, primary screen, cell-based, NIH3T3, luminescence. 0.77% of 300,000 active. AID 2098, 2009. activity change, negative = inhibition, % at 7.5 µM (by protocol). NIH3T3-HGL HSE-luciferase, MG132-induced, luminescence 8 h; hits give low values;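 active = more than half of replicate wells show activity change below -50%, luminescence cut by over half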;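 note: luciferase reports HSF-1 transcriptional activity via heat shock element; 0% = median of DMSO wells and -100% = zero luminescence signal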
# HSF-1 act = HSF-1 activators, primary screen, NIH3T3-HGL cells, MG132 stress, luminescence, single point; NIH3T3-HGL HSF-1 luciferase reporter, 8 h; 100% = twice DMSO control signal; activation, % at 9 µM; 1.7% of 300,000 active; AID 504408, 2011;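 active = mean replicate activation of at least 50% with a set share of replicates each reaching 50%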;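 note: 0% = median of the neutral control wells and 100% = twice that signal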
# Lmaj promast = Leishmania major promastigote growth inhibition, primary screen. inhibition, % at 10 µM. Leishmania major promastigotes, resazurin fluorescence viability. 9% of 200,000 active. AID 1063, 2008; in the data active = inhibition above about 50%;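 note: promastigotes grown with compound for 44 hours at 28 °C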
# * marks the source's active call; other numbers are inactive results; ? = inconclusive; · = not tested or not shown. Many of the other results were omitted from the sample, so hits are more common in it than they were.
SMILES,T cruzi inh,Hsp70 act,HSF1 inh,HSF-1 act,Lmaj promast
CC(C)(C)NC(=O)c1c(F)c(F)c(F)c(F)c1F,-4.2,-0.3,-72.0*,-78.5,-5.5
CC(C)CCC(C(=O)O)C(C)CC(=O)Nc1ccn(-c2ccccc2)n1 (stereo not given),-15.5,·,-14.7,-34.3,·
CS(=O)(=O)N(CC(=O)N1CCN(Cc2ccc3c(c2)OCO3)CC1)C1CCCCC1,-5.7,-0.1,6.0,38.6,1.6
Cc1ccc(OCC(=O)N2CCC(N3CCCCCC3)CC2)cc1,-14.1,-0.6,-4.7,-2.0,86.9*
CN(c1cccc(NC(=O)CN(c2cccc(Cl)c2)S(=O)(=O)c2ccc(Cl)cc2)c1)S(C)(=O)=O,23.5,-0.3,28.4,?,72.2*
CC(=O)Nc1ccc(N=Cc2c(O)c3ccccc3oc2=O)cc1,-11.7,·,26.2,63.2*,·
CCOC(=O)C1=C(C)NC(C)=C(C(=O)OCC)C1c1sccc1C,26.8,-0.2,2.8,17.9,95.8*
Cc1ccc(S(=O)(=O)NC(=O)Nc2ccc(C)cn2)cc1,-16.4,·,25.1,68.6*,·
COc1ccc(OC)c(-c2cc(C(=O)Nc3c(C)nn(Cc4ccccc4)c3C)no2)c1,43.3,0.1,8.3,15.5,37.4
CCCCc1ccc(NC(=O)CN(C)CC(=O)Nc2ccccc2Cl)cc1,23.7,·,19.0,22.7,·
O=C(CSc1cccc[n+]1[O-])Nc1cc(S(=O)(=O)N2CCOCC2)ccc1Cl,9.2,-0.4,-9.2,-6.8,67.9*
Cn1c(=O)c2c(nc(SCC(=O)N3CCCc4ccccc43)n2C)n(C)c1=O,·,-0.5,·,·,3.2
OCC1(Cc2ccc(Cl)cc2)CCN(Cc2ccc(Oc3ncccn3)cc2)CC1,59.1*,-0.4,1.7,-6.2,41.8
COC(=O)C1CCN(C(=O)c2oc3c(Cl)cc(C)cc3c2C)CC1,8.6,·,23.4,33.2,·
O=C(CC12CC3CC(CC(Br)(C3)C1)C2)Nc1nncs1,-9.2,·,6.1,8.9,·
CC(C)(c1ccccc1)c1ccc(OCCn2cnc3ccccc3c2=O)cc1,17.9,0.1,-2.0,-4.1,-0.9
CCOc1cc(Br)c(Br)c(C=Nc2ccc(NC(C)=O)cc2)c1O,-9.3,1.5,-6.6,6.9,67.5*
Nc1c(C(=O)NCCc2ccc(Cl)cc2)sc2ccc(S(=O)(=O)N3CCCCC3)cc12,59.5*,0.5,35.9,62.7*,82.6*
O=C(N/N=C(\Cc1ncc[nH]1)c1ccccc1)c1ccccc1,73.5*,-0.4,9.1,29.8,6.0
O=S(=O)(NN1CCOCC1)c1ccc(Cl)s1,-6.4,-0.1,-6.0,15.1,-9.3
O=C(NNC(=O)c1ccccc1F)C1=NN(c2ccccc2)C(=O)CC1,0.5,·,-5.4,-10.8,·
CCCCN(C)CCC(=O)Nc1ccc(F)c(F)c1,-0.4,-0.5,-2.7,-1.6,-2.7
Cc1ccc(C(=O)Nc2sc(C)c(-c3ccccc3)c2C(N)=O)cc1[N+](=O)[O-],22.7,0.6,-81.5*,-83.4,12.9
CC(C)CCN1C(=O)c2ccc(C(=O)N3CCCCC3)cc2C1=O,-11.5,·,1.9,-6.9,·
O=C(CSc1n[nH]c(-c2ccccc2)n1)Nc1ccc(Br)cn1,2.4,-0.3,-2.6,-1.2,54.4*
SMILES,T cruzi inh,Hsp70 act,HSF1 inh,HSF-1 act,Lmaj promast
Cc1cccc(OCC2CCCN(Cc3nc(C4CC4)no3)C2)c1 (stereo not given),11.6,0.3,-2.8,9.6,62.0*
O=C(Nc1ccc(Br)cc1F)c1ccc2c(c1)N(Cc1ccccc1)C(=O)CS2=O (stereo not given),-5.2,-0.2,-4.3,-2.0,99.6*
COc1ccc(C2NS(=O)(=O)OCC2C)cc1 (stereo not given),-3.0,·,11.3,30.1,·
COc1cccc(/C=N/Nc2ccc([N+](=O)[O-])cn2)c1O,25.1,·,63.2,96.1*,·
C=CCNC(=O)c1c(C(F)(F)F)nn(C)c1Cl,-11.7,0.0,-54.5*,-63.6,-0.1
CC(C)[C@H](NC(=O)C1CC(=O)N(c2ccc3c(c2)OCO3)C1)C(=O)NC1CCCC1 (stereo not given in full),-11.3,·,2.6,5.6,·
Cc1ccc(C)c(NC(=O)CSc2ccc(-c3ccco3)nn2)c1,-9.3,-0.3,3.4,9.9,54.7*
COc1ccc(CCC(C)NC2CCCCCCC2)cc1 (stereo not given),21.7,·,1.2,3.4,·
COc1ccc2[nH]c(C(=O)Nc3cccc(C)n3)cc2c1,1.9,·,24.7,60.6*,·
COc1ccc(C(=O)NC2CCN(Cc3c(F)cccc3Cl)CC2)cc1OC,4.9,·,-4.7,-21.4,·
CCCn1cnc2cc(NCc3cccc(OC)c3)ccc21,-34.6,0.0,27.8,51.0*,1.8
C=CCN(CC=C)S(=O)(=O)c1ccc2nc(NC(=O)C3CCCO3)sc2c1 (stereo not given),10.7,-0.3,1.2,22.6,68.0*
Cn1c(=O)[nH]c(=O)c2c1nc(SCCC(=O)O)n2Cc1cccc(Br)c1,-5.4,·,1.3,4.5,·
O=c1c(-c2ccco2)[n+]([O-])c2ccccc2n1OCc1ccccc1[N+](=O)[O-],2.9,-0.1,4.1,2.3,-1.0
COc1ccc(C(=O)/C=C/c2ccc(OC)c(COc3ccccc3F)c2)cc1,2.0,-0.1,8.6,13.4,44.9
Cc1ccc(C)c(NC(=O)CSc2n[nH]c(-c3ccccn3)n2)c1,-22.4,·,13.1,7.9,·
COc1ccc(NC(=O)CSc2nc3ccc(Nc4nc(N5CCOCC5)nc(N5CCOCC5)n4)cc3s2)cc1,41.4,·,3.2,19.0,·
Cc1cc(/C=N/NC(N)=S)c(C)n1-c1ccc(Br)cc1,36.7,0.0,-5.2,-19.6,99.5*
Cc1c(C)n(Cc2ccccc2)c2ccc(C(=O)OCCCN(C)C)cc12,60.5*,-0.4,10.5,-0.2,100.3*
Cc1ccc(NC(=O)c2cccs2)cc1NC(=O)c1cccc(F)c1,-20.9,·,5.6,57.5*,·
COc1ccc(C(c2c(C)[nH]n(C(N)=S)c2=O)C(C#N)C#N)cc1 (stereo not given),·,-0.3,·,·,93.5*
Cc1ccc(S(=O)(=O)/N=C2\C=C(Nc3cccc(C(=O)O)c3)C(=O)c3ccccc32)c(C)c1,-9.5,·,7.1,3.9,·
CCC(C)c1ccccc1NC(=S)NC(=O)c1ccco1 (stereo not given),5.0,·,3.4,-2.9,·
COc1ccccc1NS(=O)(=O)c1cc(NC(=O)Nc2ccccc2)ccc1N1CCCCC1,·,-0.1,·,·,91.1*
N#C/C(=C\c1ccco1)c1nc2ccccc2s1,-8.4,0.2,20.2,80.0*,-6.3
O=C(CNC(=O)c1ccc(Cl)cc1Cl)OCN1C(=O)c2ccccc2C1=O,-7.6,·,-0.7,-15.9,·
